HUVEC prolif 384 = human endothelial cell proliferation inhibition. HUVEC proliferation, CellTiter-Glo luminescence, 72 h; hits give low values. viability, % at 10 µM (by protocol). 86,000 compounds, 1.1% hits;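 active = viability at or below 30%; inactive = viability above 30%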
HCT116 bCat-KO = beta-catenin-lacking colon tumor cell growth suppression; HCT116 beta-catenin knockout viability, CellTiter-Glo, 60 h; hits give low values; viability, % at 10 µM; 140,000 compounds, 1.5% hits;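 active = viability at or under a set limit, the compound median less 4 SD, cut at about 6% in these data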
Lung fibro prol = blocks proliferation of human lung fibroblasts; viability, % at 10 µM; AID 719; 85,000 compounds, 1.1% hits; LL 47 human lung fibroblast viability, ATP luminescence; hits give low values;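 active = viability at or below 50% in the single dose screen; inactive = viability above 50%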;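 also: compound exposure lasted 72 h before the ATP readout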
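test system = LL 47 human lung fibroblasts | amount = 1,150 fibroblasts seeded per well | medium = 15% FBS in IMEM | times = overnight cell rest, 72 h compound treatment at 37 °C | measured by = CellTiter-Glo luminescence measuring cellular ATP | read-out = viability percentage against median untreated-cell control | benchmarks = cell-only wells, no compound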
H69AR inhibit = blocks growth of human H69AR lung tumor cells. H69AR lung tumor viability, ATP luminescence, 72 h; hits give low values. 85,000 compounds, 6% hits. viability, % at 10 µM. AID 598;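 active = viability at or below 40%; inactive = viability above 40%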;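 also: multidrug resistant small cell line overexpressing MRP-1 efflux transporter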
HCT116 PTEN-null = PTEN-deleted cell growth suppression; 140,000 compounds, 1.2% hits; viability, % at 10 µM; HCT116 PTEN-null viability, CellTiter-Glo, 60 h; hits give low values;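 active = viability at or below a set limit, 4 SD under the median of all tested compounds, cut at about 3.7% in these data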;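 also: PTEN knockout HCT116 line with beta catenin targeted HCT116 as companion control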
A number is an active result; . = inactive; / = no result shown. The entries come from a sample that favours hits as a whole.

SMILES	HUVEC prolif 384	HCT116 bCat-KO	Lung fibro prol	H69AR inhibit	HCT116 PTEN-null
N=c1scc(-c2ccccc2)n1/N=C/c1ccco1	/	.	/	/	.
N#Cc1c(N)nc(SCC(=O)C23CC4CC(CC(C4)C2)C3)c(C#N)c1-c1ccc(Cl)cc1	.	.	.	15.7	.
COc1cc(OC)cc(C(=O)Nc2c(F)cccc2F)c1	.	.	.	.	.
Cc1nn(Cc2cccc(C(=O)NC34CC5CC(CC(C5)C3)C4)c2)c(C)c1Br	29	.	.	.	.
N/C(=N\OC(=O)c1ccc2ccccc2c1)c1cccc([N+](=O)[O-])c1	/	.	/	/	.
COc1ccc(-c2n[nH]c(C)c2-c2cc(OC)ccc2O)cc1	.	.	.	.	.
Cc1ccc(CNC(=O)CSc2c3c(nc4cc(Cl)ccc24)CCCC3)o1	.	.	.	2.7	.
COc1ccccc1N1CCN(CC(=O)Nc2cccc(F)c2)CC1	.	.	.	.	.
COc1cccc(C2C3=C(CC(C)(C)CC3=O)Nc3cc4c(cc32)OCO4)c1 (stereo not drawn)	.	.	.	32	.
CCOc1cc(S(=O)(=O)NCCc2ccc(OC)c(OC)c2)c(OCC)cc1-n1cnnn1	.	.	.	.	.
Cn1c(=O)c([N+](=O)[O-])c(NCC(O)c2ccccc2)c2ccccc21 (stereo not drawn)	/	.	/	/	.
COc1ccc2cc(C(=O)NCc3ccco3)c(=Nc3ccc(C(=O)O)cc3)oc2c1	.	.	.	21.4	.
COc1ccc(C(=O)Nc2ccc(Cl)cc2C(=O)NCc2ccco2)cc1	.	.	.	28.8	.
O=C(c1ccccc1)c1c[nH]cc1-c1ccccc1	.	.	.	.	.
Cc1cc(Nc2cc(F)ccc2C)n2ncnc2n1	.	.	.	.	.
COc1ccc(C(=O)/C=C(\C)Nc2ccc(NC(C)=O)cc2)cc1	/	.	/	/	.
CCCc1ccc(-c2cc(C(=O)N/N=C/c3ccc([N+](=O)[O-])o3)c3ccccc3n2)cc1	/	.	/	/	.
Cc1cc(C)cc(Nc2cc(=O)n(C3CCCCC3)c(=O)[nH]2)c1	.	.	.	39.4	.
Cc1cccc(-c2nnc(NC(=O)c3ccc(Cl)cc3)o2)c1	3.2	.	.	25	.
CCC(C)N=Cc1c(NCc2ccco2)nc2c(C)cccn2c1=O (stereo not drawn)	.	.	.	.	.
O=C(Nc1cccc(-c2cn3ccccc3n2)c1)c1cccs1	/	.	/	/	.
COc1ccc2c(c1OC)C(=O)N1C(C(=O)O)Cc3c([nH]c4ccccc34)C21 (stereo not drawn)	.	.	.	.	.
O=[N+]([O-])c1ccc(Cl)cc1Sc1nc2ccccc2o1	.	.	.	25	.
CS(=O)(=O)N(CCc1ccccc1)CC(=O)Nc1ccc(OCc2ccccc2)cc1	/	.	/	/	.
COc1ccc(NC(=O)C2CC2)cc1-n1cnnn1	.	.	.	.	.
SMILES	HUVEC prolif 384	HCT116 bCat-KO	Lung fibro prol	H69AR inhibit	HCT116 PTEN-null
O=C(CN1CCN(S(=O)(=O)c2ccc(F)cc2)CC1)Nc1ccc(Cl)c(C(F)(F)F)c1	.	.	.	9.0	.
COc1ccc(C2(O)CC3CCC(C2)N3c2nc(C)cc(C)c2C#N)cc1 (stereo not drawn)	.	.	.	31	.
COc1cc(/C=N/NC(=O)C(C)Nc2n[nH]c(=O)[nH]c2=O)ccc1O (stereo not drawn)	/	.	/	/	.
CCOC(=O)c1c(C)[nH]c(C(=O)OCC(=O)Nc2cc(Cl)ccc2OC)c1C	.	.	.	2.6	.
N=c1n(CCN2CCOCC2)c2ccccc2n1CC(=O)c1ccc(Cl)c(Cl)c1	.	.	.	0.9	.
Cc1c(Cl)ccc2c1NC(=O)[C@]21N[C@@H](Cc2ccccc2)[C@H]2C(=O)N(c3ccc(F)cc3)C(=O)[C@H]21	.	.	.	19	.
CCN(C(=O)c1cnc(N2CCN(c3ncccn3)CC2)c2ccccc12)c1cccc(Cl)c1	.	4.0	.	20	.
O=C(CSc1nc(-c2ccco2)cc(C(F)(F)F)n1)NC1CCCCCCC1	.	.	.	.	.
O=C(Nc1nnc(-c2ccccc2)o1)c1cc(Cl)sc1Cl	/	.	/	/	.
O=C(CCN1C(=O)c2cccnc2C1=O)NC1CCCCCC1	/	.	/	/	.
NC(=O)c1ccc(NCc2ccco2)c([N+](=O)[O-])c1	/	.	/	/	.
Cc1cc(C)n(-c2nc3sc4c(c3c(=O)[nH]2)CCCC4)n1	.	4.7	.	28	2.6
COc1ccc(-c2nnn(CC(=O)NC3CCCc4ccccc43)n2)cc1OC (stereo not drawn)	.	/	.	25	/
[O-][n+]1onc2c3cc(-c4ccccc4)nnc3ccc21	.	.	.	17.1	.
